Source: PubChem BioAssay
SR-BI uptake up – SR-BI HDL lipid transfer activation; CHO ldlA[mSR-BI] cells, DiI-HDL uptake fluorescence, 3 h; 100 = double the neutral-control signal; activation, % at 12.5 µM; 320,000 compounds, 0.096% hits;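 active means mean replicate activation of at least 60% and every replicate at or above 60%; inconclusive means mean or all-replicate condition met, but not both; inactive means mean below 60% and not all replicates reaching 60%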;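 further: 0% = median plate neutral-control signal and 100% = twice that signal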
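system = CHO ldlA[mSR-BI] cells, LDL receptor-null, SR-BI overexpressing | medium = Ham's F12 with 0.5% BSA, HEPES 25 mM, pH 7.4 | probe or stimulus = DiI-HDL 10 µg/mL | compound dosing = single-point compound dose | incubation = compound exposure 3 h, 37 °C | technique = DiI fluorescence, bottom read | read-out = cell-associated DiI fluorescence as measure of HDL uptake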
Xi reactivation – activators of X-chromosome reactivation in mouse fibroblasts | XiGFP mouse fibroblasts, % GFP-positive cells imaging, 3 d; cells co-treated with 5-aza-dC sensitizer; scaled so ellipticine positive control = 100% | activation, % at 7.58 µM | 360,000 compounds, 0.055% hits;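 active means mean normalized replicate activation at least 10% and every replicate at or above 10%; inconclusive means only one of the two criteria met; inactive means mean below 10% and not all replicates reach 10%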;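 further: 0% = median of on-plate neutral control wells and 100% = ellipticine 6 µM median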
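Material: SV40-immortalized XiGFP fibroblast cells, line 68-5-11 | Buffer or medium: DMEM containing 5-aza-dC | Dosing: One concentration, pinned | Times: 3 d treatment, 15 min room-temperature fixation | Controls: Ellipticine 6 µM positive control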
dFosB activator – enhances mouse delta FosB homodimer DNA binding. purified delta FosB, TAMRA-CDK5 oligo fluorescence polarization; percent of positive-control signal above neutral wells. activation, % at 25 µM. 340,000 compounds, 0.99% hits;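 active means mean activation above about 17%, with every replicate also reaching it, limit read from the data, passing the limit was not always enough; inconclusive means only one of the two conditions met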
Target sequence (P13346 whole entry, looked up): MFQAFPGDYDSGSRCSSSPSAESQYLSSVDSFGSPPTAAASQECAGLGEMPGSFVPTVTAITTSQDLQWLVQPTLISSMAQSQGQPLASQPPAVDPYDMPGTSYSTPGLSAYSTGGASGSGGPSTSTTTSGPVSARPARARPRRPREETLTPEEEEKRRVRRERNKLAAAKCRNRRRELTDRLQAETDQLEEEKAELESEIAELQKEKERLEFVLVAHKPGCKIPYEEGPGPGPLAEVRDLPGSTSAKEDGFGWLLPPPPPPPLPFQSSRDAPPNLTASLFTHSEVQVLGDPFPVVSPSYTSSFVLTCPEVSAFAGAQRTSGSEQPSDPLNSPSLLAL
rRNA inh HTS – inhibits bacterial ribosomal RNA function over humanized ribosomes | E. coli WT GFP vs humanized-ribosome RFP mutants, fluorescence, 24 h; hits give low values; DMSO median 0, no signal -100 | GFP signal change (wild-type ribosome), % (concentration not given with the values) | 350,000 compounds, 1.6% hits | AID 720706;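 active means significant combined selectivity score with lowered wild-type GFP, culture density cut under 30%, mutant RFP and density less affected; inactive means any of these conditions unmet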
PvdQ acylase – blocks Pseudomonas aeruginosa PvdQ acylase activity; purified PvdQ acylase, fluorescence plate reader; inhibition, % at 10 µM; 340,000 compounds, 0.063% hits; AID 488965; in the data active means inhibition above about 30%, passing the limit was not always enough; inconclusive means no clear call, values can overlap the other calls;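 further: 0% = vehicle neutral wells and 100% = reference inhibitor wells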
SR-BI HDL uptake – inhibitors of mouse SR-BI mediated HDL lipid uptake | ldlA[mSR-BI] CHO cells, DiI-HDL uptake fluorescence, 3 h | 320,000 compounds, 0.96% hits | AID 488896 | inhibition, % at 12.5 µM | Q61009;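 active means mean replicate inhibition of at least 70% and a set share of replicates each scoring 70 or more; inconclusive means meets just one of the two criteria; inactive means fails both criteria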;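 further: 0% = median of neutral control wells and 100% = median of positive control wells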
Numbers without * were called inactive; i = inactive; ? = inconclusive; nt = no result given. In the library only some 2.6% were active in any assay of this set; here they are far more common.

SMILES	SR-BI uptake up	Xi reactivation	dFosB activator	rRNA inh HTS	PvdQ acylase	SR-BI HDL uptake
CCN(CC)C(=O)c1ccc2c(=O)n(CCOC)c(=S)[nH]c2c1	1.2	nt	-3.4	nt	-11.5	-1.2
Cc1oc2nc(SCC(=O)NC3CCCCC3)nc(N)c2c1C	388.5*	nt	-9.4	nt	5.7	-388.5
Cc1ccccc1-c1nn[nH]n1	41.9	nt	2.7	nt	-9.4	-41.9
CC1(C(=O)NS(=O)(=O)c2ccccc2Cl)CCN1C(=O)C1(c2ccc(Cl)cc2)CC1 (stereo unspecified)	nt	0.0	nt	1.4	nt	nt
O=C(Nc1ccc2ncccc2c1)c1cccc(Br)c1	-25.6	0.1	-20.8	1.7	10.3	25.6
CC(C)COc1ccc(C(=O)Nc2ccc(NC(=O)c3ccco3)c(Cl)c2)cc1	-69.1	nt	-1.2	nt	-15.8	69.1
O=C(NNC(=O)c1ccc(Br)s1)c1csc(N2CCOCC2)n1	15.2	0.3	61.1*	16.1	-13.3	-15.2
CCOc1ccc(NC(=O)CN2CCN(CC(=O)c3ccc(OC)c(OC)c3)CC2)cc1	-63.1	nt	-6.9	nt	-15.8	63.0
C/C(=N\NC(=O)c1ccccc1O)c1c(O)cc(C)oc1=O	-101.5	nt	2.4	nt	-23.0	101.4*
CCOC(=O)c1cnc(SCc2nc(N)nc(Nc3ccc(C)cc3)n2)nc1N	-16.7	nt	48.1*	nt	-8.4	16.7
CC(=O)[C@H]1CC[C@H]2[C@@H]3CCC4=CC(=O)CC[C@]4(C)[C@H]3[C@H](O)C[C@]12C	15.6	-0.1	-1.7	-7.3	6.1	6.7
Nc1ccc(Cc2ccc(N)c(O)c2)cc1O	-14.1	0.2	44.5*	-5.2	-12.2	14.1
O=C(NC1CCC1)[C@H]1[C@H](CO)[C@H]2Cn3c(ccc(-c4ccccc4F)c3=O)[C@H]2N1Cc1cocn1	nt	0.0	nt	-0.2	nt	nt
Cc1ccnc(NS(=O)(=O)c2ccc(NC(=O)/C=C/c3ccccc3)cc2)n1	nt	-0.1	-2.5	1.9	1.8	nt
O=C(NC1CCCCCCC1)c1cccc(Cl)c1	-9.9	0.1	-1.7	-4.6	73.8*	9.9
CN(C)S(=O)(=O)c1ccc(C(=O)Nc2nnc(SCC(=O)N3CCOCC3)s2)cc1	nt	0.0	nt	0.9	nt	nt
Cc1ccccc1NC(=S)N(Cc1cccs1)C1CCCC1	5.2	0.0	-3.4	-24.0*	14.3	-5.2
Cc1onc(-c2c(F)cccc2Cl)c1C(=O)N1CCSCC1	nt	0.0	nt	-28.9*	nt	nt
Cc1ccccc1OCC(=O)NC(=S)Nc1ccc(N2CCOCC2)c(Cl)c1	867.0*	nt	-4.4	nt	-4.7	i
CC1CCN(S(=O)(=O)c2ccc(C(=O)Nc3nnc(C4=COCCO4)o3)cc2)CC1	-4.2	-0.1	-1.1	-23.2*	-14.5	4.2
Cc1ccc(S(=O)(=O)NNC(=S)Nc2ccc(Cl)cc2)cc1	12.9	0.2	-5.1	-27.7*	-3.2	-12.9
COc1cc(NC(C)CCCNC(C)C)c2ncccc2c1OC (stereo unspecified)	-44.7	0.5	-8.4	31.2	-4.5	44.7
Cc1nc2ccccc2c2c1CC(C)S2 (stereo unspecified)	nt	0.0	-11.1	-4.8	-16.2	nt
CC(Sc1nc(N)cc(=O)[nH]1)C(=O)Nc1nc2c(s1)CCCC2 (stereo unspecified)	2.4	0.2	1.0	4.0	-5.8	-2.4
Oc1c(Br)cc(Br)cc1CNc1cccc2cccnc12	8.4	0.0	-13.1	-22.5*	-3.4	-8.4
SMILES	SR-BI uptake up	Xi reactivation	dFosB activator	rRNA inh HTS	PvdQ acylase	SR-BI HDL uptake
CC(=NCCc1ccccc1)C1=C(O)CCC1=O	14.1	nt	1.6	nt	5.0	-14.1
CCCS(=O)(=O)Nc1cccc(-c2ccc3nnc(C)n3n2)c1	-4.8	0.0	-9.4	13.9	-10.4	4.8
O=C(c1ccco1)N1CCN(CC(O)Cn2c3ccccc3c3ccccc32)CC1 (stereo unspecified)	2.1	nt	-4.2	nt	-15.2	-2.1
COc1ccc(NC(=S)Nc2ncccc2C)cc1OC	-35.5	0.0	-6.6	-11.4	2.9	35.5
CCC(=O)NCCc1nc2cc(NC(=O)Nc3ccccc3)ccc2n1C	-2.0	0.0	-1.8	-0.2	-16.9	2.0
CCCn1c(=S)[nH]c2cc(C(=O)N(CCO)Cc3ccccc3)ccc2c1=O	5.7	-0.1	-10.6	-29.6*	-9.1	-5.7
Cc1ccc(C(=O)Nc2ccc(C(=O)N/N=C/c3ccccn3)cc2)cc1	-76.0	0.3	-7.3	nt	-11.0	76.0*
COc1ccc(-c2oc3ccc(-c4ccc5c(c4)OCO5)cc3c2C#CC2(O)CCCCC2)cc1	-84.0	0.0	3.2	1.2	-37.2	84.0*
Cn1ccnc1SCc1cccc([N+](=O)[O-])c1	4.7	nt	-2.6	-0.6	-8.9	-4.7
O=C(N/N=C/c1ccc(Cl)cc1Cl)c1cccc(N2CCCC2=O)c1	-84.8	0.0	-7.8	-0.1	6.5	84.8*
CN1C(=O)c2cc(NC(=O)C3CCOCC3)ccc2OC[C@@H]2O[C@@H](CC(=O)NCC3CCCCC3)CC[C@H]21	nt	0.1	nt	-2.0	nt	nt
CC1(CCc2ccccc2)NC(=O)N(Cc2cc([N+](=O)[O-])cc3c2OCOC3)C1=O (stereo unspecified)	-8.8	0.4	-0.8	-24.4*	14.4	8.8
O=C(CCS(=O)(=O)Cc1ccccc1)N1CCN(c2ccccc2)CC1	1.9	nt	1.6	nt	16.6	-1.9
COc1ccc(/C=N/Nc2cc(C)nc3ccccc23)cc1	-14.9	0.0	53.0*	-30.3	1.9	14.8
O=C1NC(=Nc2ccc(O)cc2)S/C1=C\C=C\c1ccco1	nt	0.5	-12.1	-24.2*	-7.7	nt
NC(=O)c1ccc(Nc2nnc(-c3ccc(O)cc3)c3ccccc23)cc1	-14.7	-0.1	?	-23.4*	11.4	14.7
COc1ccccc1-n1c(SCC(=O)O)nc2c(sc(=S)n2-c2ccc(Cl)c(C)c2)c1=O	-0.6	0.0	-2.3	-33.5	-9.2	0.6
CCCn1c(SCC(=O)NC(C)c2ccccc2)n[nH]c1=O (stereo unspecified)	9.1	0.0	5.3	6.9	-10.6	-9.1
CCNC(=O)[C@H]1[C@H](CO)[C@H]2Cn3c(ccc(-c4ccccc4F)c3=O)[C@H]2N1C(C)=O	nt	0.0	nt	5.2	nt	nt
CC(C)n1cnc2c(N(C)c3cccc(Cl)c3)nc(N(CCO)CCO)nc21	-4.7	0.0	-2.0	-33.2*	-10.6	4.7
C=CC(=O)Nc1cccc(Oc2ccnc(Nc3ccc(N4CCN(C)CC4)cc3)n2)c1	-10.9	0.0	65.5*	-2.8	-12.9	10.9
